In the library only some 1.1% were active in any assay of this set; here they are far more common.
hK5 inh: human KLK5 protease inhibitors, primary screen, biochemical, 1536-well; recombinant hK5, fluorogenic AMC substrate cleavage; AID 873, 2007; inhibition, % at 5 µM; 0.59% of 210,000 active;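 active = inhibition of 40% or more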
Target sequence (Q9Y337 67-293 limits assumed): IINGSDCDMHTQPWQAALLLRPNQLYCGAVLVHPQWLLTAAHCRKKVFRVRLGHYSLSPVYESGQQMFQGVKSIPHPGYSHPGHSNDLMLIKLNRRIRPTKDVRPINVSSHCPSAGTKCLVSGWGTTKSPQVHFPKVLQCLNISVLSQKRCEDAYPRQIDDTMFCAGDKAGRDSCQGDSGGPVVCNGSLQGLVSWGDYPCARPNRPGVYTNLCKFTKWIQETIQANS
FXIIa inh 1536: human FXIIa protease inhibitors, primary screen, biochemical, 1536-well; purified FXIIa, Boc-QGR-AMC fluorogenic substrate, 2 h; inhibition, % at 5 µM; Coagulation factor XII (Homo sapiens), P00748; 0.3% of 220,000 active; AID 800, 2007; in the data active = inhibition above about 40%
Hep lipid drop: inhibitors of hepatocyte lipid droplet formation, primary screen, imaging, high-throughput imaging, BODIPY stain; AML12 mouse hepatocytes, oleate lipid droplets; inhibition, % at 6.5 µM; 0.4% of 240,000 active; AID 1656, 2009;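 active = lipid droplet intensity inhibited by at least 50%, with more than 500 cells counted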
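Material – mouse AML12 hepatocyte cell line, fixed after treatment · Compound dosing – one dose, 6.5 µM compound · Times – compound with oleate, overnight · Measured by – Image-based BODIPY and DAPI two-channel analysis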
Thrombin inh: human alpha-thrombin inhibitors, primary screen, counter-screen for coagulation protease inhibitor project, biochemical, 1536-well, fluorogenic AMC substrate | inhibition, % at 5 µM | 0.26% of 220,000 active | Boc-VPR-AMC fluorogenic substrate cleavage | AID 1046, 2008 | Prothrombin (Homo sapiens), P00734;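 active = inhibition at or above 40%; inactive = inhibition below 40%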
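Material: Human alpha-thrombin protein | Buffer or medium: pH 7.5 Tris-saline with Tween 20 | Reagent: Boc-VPR-AMC substrate, 15 µM final | Schedule: Reaction at ambient temperature | Detection: AMC fluorescence at 355 nm excitation and 460 nm emission | Evaluation: Percent inhibition scaled between no-compound controls and no-enzyme blanks | Controls: no-compound enzyme wells and no-enzyme blanks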
FXIa inh 1536: human FXIa protease inhibitors, primary screen, biochemical, 1536-well. Coagulation factor XI (Homo sapiens), P03951. purified FXIa, Boc-Glu-Ala-Arg-AMC fluorogenic substrate. inhibition, % at 5 µM. 0.14% of 220,000 active. AID 798, 2007;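 active = inhibition of at least 40%; inactive = inhibition below 40%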;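 note: fluorescence of freed AMC excited at 355 nm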
Calb biofilm kill: clotrimazole potentiators killing C. albicans biofilm, primary screen, 4-compound mixtures. C. albicans biofilm persisters + clotrimazole, fluorescence viability; primary screen in compound mixtures of four per well. inhibition, % at 7.6 µM. 0.02% of 120,000 active;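 active = inhibition above 30.3% in the primary screen of four-compound pools, then above 30% when the compound was retested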;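 note: compounds exposed to preformed 24 h biofilms for 48 h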
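Incubation: 24 h biofilm formation, then 48 h compound exposure, 37 °C | Material: C. albicans biofilms | Buffer or medium: RPMI/MOPS medium, pH 7.0 | Measured by: 2-h Alamar Blue fluorescence, 535/590 nm excitation/emission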
Hits are given with their value; i = inactive; nt = no result given.

SMILES	hK5 inh	FXIIa inh 1536	Hep lipid drop	Thrombin inh	FXIa inh 1536	Calb biofilm kill
CCCCCC(O)(c1ccc(OC)cc1)C(CN1CCOCC1)c1ccccc1 (stereo not drawn)	nt	nt	i	nt	nt	nt
CCC(=O)Nc1cccc(-c2nc3ccccc3c(=O)o2)c1	47	i	nt	i	i	nt
O=C(CSc1nc(-c2ccccc2)nn1C(=O)c1ccccc1)Nc1cccc([N+](=O)[O-])c1	i	i	nt	57.1	i	nt
CCCCNC(=O)CNC(=O)c1cccs1	i	i	nt	i	i	nt
COc1ccc(/C=C/C(=O)NCC(c2ccc(F)cc2)N2CCOCC2)cc1OC (stereo not drawn)	i	i	i	i	i	i
Cc1nc(C(F)(F)F)c(C(=O)N/N=C(\N)c2cccnc2)s1	i	i	i	i	i	i
COC(=O)c1cc(NC(=O)Cn2c(=O)oc3ccccc32)cc(C(=O)OC)c1	nt	nt	i	nt	nt	nt
COc1ccc(C2=CSC3=NCCN23)cc1Cl	nt	nt	i	nt	nt	nt
COc1ccc2oc(C(=O)c3ccccc3)c(N)c2c1	49	i	nt	i	i	nt
Cc1cc(C)c2[nH]c(=O)c(CN(Cc3nnnn3C3CCCC3)C3CCCCC3)cc2c1	42	i	nt	i	i	nt
O=S1(=O)CC2N=C(N(Cc3c(F)cccc3Cl)c3ccccc3F)SC2C1 (stereo not drawn)	i	i	i	i	i	i
CCCCS(=O)(=O)c1sc2nc3c(cc2c1N)CCCC3	42.2	i	i	i	i	nt
O=C(CCN1CCOCC1)Nc1cc(C(=O)Nc2ccc(Cl)cc2)ccc1N1CC2CC(C1)c1cccc(=O)n1C2 (stereo not drawn)	nt	nt	i	nt	nt	nt
O=C(c1ccc([N+](=O)[O-])cc1)n1nc(-c2ccccc2)nc1NCc1ccccc1	i	i	nt	87.2	i	nt
COc1ccc(N2CCN(C(=O)Cn3ncc4c([nH]c5ccccc54)c3=O)CC2)cc1	nt	nt	i	nt	nt	nt
Cc1ccc(/C=c2\sc3nc(-c4ccccc4Br)nn3c2=O)o1	i	i	i	103.5	i	nt
CCOc1ccc(N(Cc2ccccc2F)C2=NC3CS(=O)(=O)CC3S2)cc1 (stereo not drawn)	44.7	i	i	i	i	i
COc1cccc(C(=O)NCC(=O)N2CCC3(CC2)NCCc2[nH]cnc23)c1	nt	nt	i	nt	nt	nt
COc1ccc(-c2cc(-c3ccccc3)nc(SCC(=O)Nc3ncc(C)s3)c2C#N)cc1	i	i	i	i	i	i
COCCNC(=O)c1cccc(OC2CCN(Cc3ccccc3C)CC2)c1	nt	nt	i	nt	nt	nt
CN1C(=O)C(O)(c2sc(N)nc2-c2ccccc2)c2ccccc21 (stereo not drawn)	56.0	i	nt	i	i	nt
O=C(CCC(=O)Nc1ccccc1)N/N=C/c1cccnc1	nt	nt	i	nt	nt	nt
CCOC(=O)C1(Cc2cccc(Cl)c2)CCCN(C(=O)c2c(CC)noc2C)C1 (stereo not drawn)	nt	nt	i	nt	nt	nt
COC(=O)c1ccc(CNCC(=O)Nc2ccc(C(=O)OC)cc2)cc1	i	i	i	i	i	i
COc1cc(/C=N/n2cnnc2)ccc1OC(=O)c1cccnc1	i	42	i	i	i	nt
SMILES	hK5 inh	FXIIa inh 1536	Hep lipid drop	Thrombin inh	FXIa inh 1536	Calb biofilm kill
Cc1ccc(S(=O)(=O)N2CC3CCCC2C3)cc1 (stereo not drawn)	i	i	i	i	i	i
CC(C)OC(=O)CC1C(=O)NCCN1C(=O)COc1ccc(C(C)(C)C)cc1 (stereo not drawn)	nt	nt	i	nt	nt	nt
O=C(OCC(=O)N1CCCc2ccccc21)c1ccc(Cl)nc1	i	47	i	i	i	i
NC(=O)N/N=C/C=C/c1ccccc1	i	i	i	42	i	i
Cc1ccc(C)c(S(=O)(=O)NCCCN2CCOCC2)c1	i	i	i	42	i	i
Cc1nnc(SCCn2c(Br)nc3c2c(=O)[nH]c(=O)n3C)s1	i	i	nt	i	43.8	nt
Cc1ccc(NC(=O)N2CCCCCC2)c(C)c1	nt	nt	i	nt	nt	nt
COc1ccc(CSc2nc(C)cc(C)c2S(C)(=O)=O)cc1	i	i	i	i	41	i
CCc1ccccc1NC(=O)CSc1nc(-c2ccccc2)nn1C(=O)c1cccc([N+](=O)[O-])c1	i	i	nt	i	i	nt
COC(=O)Nc1nc(C)c(C(=O)N(C)C)s1	i	i	nt	i	i	nt
COC(=O)CSc1nnc(-c2sc3cc(OC)ccc3c2Cl)n1C	i	48	i	i	i	nt
CC1CCCN(C(=O)CCNS(=O)(=O)c2ccc3c(c2)oc(=O)n3C)C1 (stereo not drawn)	nt	nt	i	nt	nt	nt
COc1cc([N+](=O)[O-])ccc1NC(=O)NCc1ccco1	nt	i	i	i	i	i
CCC1(c2ccccc2)NC(=O)N(CC(=O)N(C)Cc2ccccc2)C1=O (stereo not drawn)	nt	nt	i	nt	nt	nt
CN(C)S(=O)(=O)c1ccc(C(=O)Oc2cc(=O)[nH]c3ccccc23)cc1	i	i	nt	40	i	nt
Cc1ccc(S(=O)(=O)CCC(=O)OCc2ccc(Cl)cc2)cc1	52.6	i	i	i	i	i
Cc1ccc(S(=O)(=O)N2CCN(C(=O)CC(C)n3nc(C)c(Cl)c3C)CC2)cc1C (stereo not drawn)	nt	nt	i	nt	nt	nt
Cc1cc2nsnc2c(S(=O)(=O)N2CCN(C)CC2)c1C	nt	nt	i	nt	nt	nt
C#CCNc1cc(C)nc2ncnn12	i	i	nt	104.3	i	nt
Cc1ccccc1NC(=O)Cc1nnc(SCC(=O)NC2CCCC2)n1C	nt	nt	i	nt	nt	nt
COC(=O)c1c(C)nn(-c2ccccc2)c1-n1cccc1	i	i	nt	41	i	nt
CC1CCC2(CC1)NC(=S)N(C(C)(C)C)N2 (stereo not drawn)	42	i	i	i	i	i
CCn1cc(/C=C(\NC(=O)c2ccccc2F)C(=O)NCCCn2ccnc2)c2ccccc21	nt	nt	i	nt	nt	nt
Cc1ccc(OCC(=O)Oc2ccc(C)c(C)c2)cc1	nt	nt	i	nt	nt	nt
CCn1c(SCC(=O)Nc2cccnc2Cl)nnc1-c1ccccc1	62.0	105.9	i	i	i	i
O=c1oc(-c2ccco2)nc2c1cnn2-c1ccccc1	i	48	nt	i	i	nt
CCOc1ccccc1Nc1nnc(SCC(=O)NC(=O)c2cccn2C)s1	i	i	i	i	i	i
COc1ccc(NC(=O)NCc2ccc3c(c2)OCO3)cc1OC	nt	nt	i	nt	nt	nt
Cc1ccc(-c2ccc(SCC(=O)Nc3ccc4c(c3)OCCO4)nn2)cc1	i	i	i	i	i	i
CCN(CC)S(=O)(=O)c1ccc2c(c1)c(=O)c(C(=O)NCc1cccs1)cn2C	i	i	i	64	i	i

Source: PubChem BioAssay (several laboratories)
